Assay results taken from paper PMC6511231 (Cell reports, 2018).
Entries after “also recorded” stand apart in the source; their conditions may differ.

Columns and labels:
[1] = tested on: HeLaLIN28A; assay: let-7-sensitive dual luciferase reporter assay, HeLaLIN28A; type: cell-based, human; conditions: LI71 50–100 μM, 48 hr
Procedure, shortened: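 A HeLa clone stably expressing low-level FLAG-LIN28A plus the 8×let-7 Renilla/firefly dual-luciferase sensor was treated 48 hr with vehicle (DMSO) or test compound at the indicated concentrations. Dual luciferase activity was then assayed, with firefly as internal control. Runs used 3 or 5 biological replicates; Student's t test against vehicle.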

[2] = tested on: preE-let-7f; assay: Saturation transfer difference spectroscopy, preE-let-7f; type: binding, human; conditions: preE-let-7f alone
[3] = Solubility in solution; type: physicochemical; conditions: water / solution
[4] = target: TUT4 (Mus musculus, UniProt B2RX14); assay: Uridylation assay without LIN28; type: biochemical
Chain of TUT4 (B2RX14 230-1424): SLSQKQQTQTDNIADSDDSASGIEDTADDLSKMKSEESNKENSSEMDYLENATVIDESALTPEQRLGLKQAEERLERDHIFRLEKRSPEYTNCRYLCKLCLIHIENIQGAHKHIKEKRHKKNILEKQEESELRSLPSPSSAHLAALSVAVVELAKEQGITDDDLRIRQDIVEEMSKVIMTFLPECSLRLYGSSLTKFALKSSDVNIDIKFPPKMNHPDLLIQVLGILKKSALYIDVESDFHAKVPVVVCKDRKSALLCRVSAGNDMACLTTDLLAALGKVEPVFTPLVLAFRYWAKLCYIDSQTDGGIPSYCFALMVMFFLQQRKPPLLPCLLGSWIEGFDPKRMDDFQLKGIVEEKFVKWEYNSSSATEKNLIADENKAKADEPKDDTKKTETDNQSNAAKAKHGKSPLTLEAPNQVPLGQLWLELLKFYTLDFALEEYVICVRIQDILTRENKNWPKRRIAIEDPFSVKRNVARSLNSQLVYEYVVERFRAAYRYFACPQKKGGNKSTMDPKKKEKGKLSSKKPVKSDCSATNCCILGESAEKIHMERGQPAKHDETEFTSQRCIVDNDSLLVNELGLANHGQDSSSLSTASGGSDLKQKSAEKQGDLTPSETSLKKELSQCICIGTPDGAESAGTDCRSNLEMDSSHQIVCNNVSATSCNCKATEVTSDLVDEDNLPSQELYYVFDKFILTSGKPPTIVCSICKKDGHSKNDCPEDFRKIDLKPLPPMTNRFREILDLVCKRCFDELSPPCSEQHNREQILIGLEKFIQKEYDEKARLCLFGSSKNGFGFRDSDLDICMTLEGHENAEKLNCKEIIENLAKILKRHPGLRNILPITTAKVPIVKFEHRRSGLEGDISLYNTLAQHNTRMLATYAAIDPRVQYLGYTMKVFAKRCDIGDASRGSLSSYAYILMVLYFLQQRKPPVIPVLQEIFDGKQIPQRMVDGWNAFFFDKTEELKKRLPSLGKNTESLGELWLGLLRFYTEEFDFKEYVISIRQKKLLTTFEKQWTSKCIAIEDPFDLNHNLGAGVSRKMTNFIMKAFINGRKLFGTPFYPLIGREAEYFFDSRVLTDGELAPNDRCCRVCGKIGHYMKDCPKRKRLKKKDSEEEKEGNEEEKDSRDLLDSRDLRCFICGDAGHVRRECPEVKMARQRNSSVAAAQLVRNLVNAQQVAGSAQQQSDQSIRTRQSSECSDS

[5] = tested on: apoptosis; assay: Annexin V flow cytometry; type: cell-based; conditions: 100 μM, 48 hr
Procedure, shortened: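 Cells exposed to 100 μM test compound or vehicle for 48 hr, then harvested and stained with APC-conjugated annexin V following the kit protocol before flow cytometry.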

[6] = tested on: K562 leukemia cells; assay: qPCR of microRNA species in K562 cells; type: cell-based, human; conditions: 100 μM, 48 hr
Procedure, shortened: (§1)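 K562 leukaemia cells, or DKO+A mESCs (Lin28a/Lin28b double-knockout re-expressing wild-type LIN28A, in LIF/2i), were treated 48 hr with 100 μM test compound or vehicle. Total RNA was isolated with TRIzol and cDNA made with the miScript system. Mature and precursor microRNAs were quantified with specific primer assays relative to U6; n = 6 over two independent experiments.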

[7] = tested on: DKO+A mESCs; assay: qPCR of let-7 species in DKO+A mESCs; type: cell-based, mouse; conditions: 100 μM, 48 hr, LIF/2i culture, vs vehicle
Procedure, shortened: as §1

[8] = target: LIN28ΔK102 (Homo sapiens, UniProt Q9H9Z2, K102A); assay: Saturation transfer difference spectroscopy, K102A mutant; type: binding; conditions: K102A mutation, compared with LIN28Δ
Chain of LIN28ΔK102 (Q9H9Z2 16-187 K102A): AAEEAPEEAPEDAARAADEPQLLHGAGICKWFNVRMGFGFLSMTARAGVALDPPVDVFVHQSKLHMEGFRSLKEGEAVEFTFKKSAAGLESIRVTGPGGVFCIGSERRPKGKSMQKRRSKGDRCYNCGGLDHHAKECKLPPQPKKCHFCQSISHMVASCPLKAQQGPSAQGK
Procedure, shortened: (§2)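 Protein was dialysed overnight into 20 mM Bis-Tris pH 6.0, 100 mM NaCl, 10% v/v glycerol-d8, 5 mM DTT and D2O. Test compound was dissolved in DMSO-d6. Samples held 100 μM compound and 5 μM protein in dialysis buffer. STD spectra were collected at 700 MHz, irradiating the macromolecule only at −2 ppm, with a 2 s transfer delay.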

[9] = Cellular toxicity; type: cell-based; conditions: high micromolar concentrations
[10] = target: human LIN28ΔF73A (Homo sapiens, UniProt Q9H9Z2, F73A); assay: Competition / dose-response fluorescence polarization assay with LIN28ΔF73A; type: binding; conditions: preE-let-7f, preE-let-7a, preE-let-7d, preE-let-7g
Chain of human LIN28ΔF73A (Q9H9Z2 16-187 F73A): as the sequence (Q9H9Z2 16-187 K102A) above, with F58A, A87K counted along it
Procedure, shortened: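 Recombinant human LIN28ΔF73A (150 nM in the screening master mix; set at the FP-titration Kd for competition) was mixed with 2 nM FAM-labelled preE-let-7 probe (let-7f, -7a, -7d or -7g) in buffer M (100 mM NaCl, 20 mM Tris-HCl pH 7.0, 5 mM MgCl2, 10% glycerol, 5 mM DTT, 0.1% NP-40). Test compound was dispensed at 12 concentrations, 50 μM–20 nM. IC50 came from a 1:1 inhibition fit; each assay was run at least twice.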

[11] = target: human LIN28Δ (Homo sapiens, UniProt Q9H9Z2); assay: Saturation transfer difference spectroscopy, LIN28Δ; type: binding; conditions: 100 μM compound, 5 μM LIN28
Chain of human LIN28Δ (Q9H9Z2 16-187, stated change not applied): as the sequence (Q9H9Z2 16-187 K102A) above, with A87K counted along it
Procedure, shortened: as §2

[12] = target: mouse LIN28Δ:preE-let-7d complex (Mus musculus, UniProt Q8K3Y3); assay: HSQC spectroscopy; type: binding; conditions: 15N-labeled mouse LIN28Δ with unlabeled preE-let-7d
Chain of mouse LIN28Δ:preE-let-7d complex (Q8K3Y3 16-184, stated change not applied, one chain of several): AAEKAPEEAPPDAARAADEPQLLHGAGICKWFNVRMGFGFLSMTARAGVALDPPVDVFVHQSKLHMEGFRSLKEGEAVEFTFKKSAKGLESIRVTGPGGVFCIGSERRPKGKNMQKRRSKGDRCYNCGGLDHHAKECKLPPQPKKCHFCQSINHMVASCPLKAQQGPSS

IC50s with four let-7 pre-elements [10]: all within the low micromolar range
SMILES: CCOc1cccc2c1N[C@@H](c1ccc(C(=O)O)cc1)[C@H]1CC=C[C@@H]21 [LI71]
Relative Renilla luciferase activity [1]: significantly reduce the relative Renilla luciferase activity
Saturation transfer difference peaks [2]: but not preE-let-7f
Solubility [3]: better water solubility; also recorded: ample solubility in solution
Catalytic activity of TUT4 when LIN28 is not present [4]: does not abolish catalytic activity of TUT4
Apoptosis [5]: did not increase apoptosis
let-7 precursor species [6]: not correlated with increased levels of let-7 precursor species
miR-16 (non-LIN28-regulated microRNA) [6]: small but significant effect
miR-93, miR-99a and miR-151 (non-LIN28-regulated microRNAs) [6]: did not observe significant effects
Mature let-7 species ([6]; vs DMSO): significant increase in several let-7 species
Mature let-7 species [7]: increased levels of mature let-7 species
Saturation transfer difference signal [8]: increases the saturation transfer difference signal
Cellular toxicity [9]: low cellular toxicity
Saturation transfer difference peaks [11]: saturation transfer difference peaks of LI71 occur
HSQC peak intensity changes [12]: minor intensity reductions for a number of residues
